This is an account of results in PubChem BioAssay AID624363 (Broad Institute, 2012).

The term AC50 denotes the concentration at which the activity in the assay is half-maximal.

Values joined by “and” are separate entries in the source; they are usually repeats but may differ in a detail not shown here. Equal values may be shown once. Active and inactive are the calls of the source.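 The calls were made as follows: active = in every test run, a falling-signal curve whose half-maximal concentration is at most twice the top tested dose; inconclusive = runs disagree, flat fit at 30 to 70% inhibition, or poor fit; inactive = every test run inactive.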

System in one assay: not listed separately
Nature of the assay: MITF transcriptional activity inhibition, TRPM1 luciferase – cell-based, SK-MEL-5, dry powder, set 5, dose response (AID 624363). The conditions noted are these: SK-MEL-5 TRPM1 promoter luciferase reporter, 24 h; at 35 µM (top of the series). Put shortly: (§1)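 Assay system: SK-MEL-5 TRPM1 promoter luciferase reporter cells | Input: 2000 reporter cells per well | Doses: Test compounds added by pin transfer | Timing: 24 h compound treatment, 37 °C | Measured by: SteadyGlo luminescence | Controls: Parthenolide at 27 µM as positive control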
In general terms: A reporter such as luciferase makes a cellular process visible.
Turning to `C=CCNC1=C(NCC=C)C(=O)c2ccccc2C1=O`, the activity change, negative = inhibition is -12.8% (inactive).

Regarding `O=C1C(NS(=O)(=O)c2ccc(Br)cc2)=C(N2CCN(c3ccccc3)CC2)C(=O)c2ccccc21`, the activity change, negative = inhibition is -44.3% (inactive).

Regarding `COc1ccc(C2=C(NC(=O)c3ccc4ccccc4c3)C(=O)c3ccccc3C2=O)cc1`, the activity change, negative = inhibition was -15.2% (inactive).

As for `COc1ccc(C2=C(NC(=O)c3ccc(OC)cc3-c3cccc(OC)c3)C(=O)c3ccccc3C2=O)cc1`, the activity change, negative = inhibition was -14.7% (inactive).

Consider `O=C(NC1=C(N2CCN(c3ccccc3)CC2)C(=O)c2ccccc2C1=O)c1ccccc1`, for which the activity change, negative = inhibition is -32.8% (inactive).

For the compound `O=C(NC1=C(c2ccc(Oc3ccccc3)cc2)C(=O)c2ccccc2C1=O)c1ccccc1`, the activity change, negative = inhibition is -5.77% (inactive).

The subject of another assay is SK-MEL-5 TRPM1 promoter luciferase reporter, 24 h. The description is as above.
Settings: not given
The method, boiled down:
as §1
On to `O=C(NC1=C(N2CCSCC2)C(=O)c2ccccc2C1=O)c1ccc(Br)cc1`, for which the AC50 was 10.1 µM.

Take `O=C(NC1=C(N2CCCCC2)C(=O)c2ccccc2C1=O)c1ccccc1`: the AC50 was 23.3 µM.

Consider `CCN(CC)CCCNC1=C(Nc2ccccc2)C(=O)c2ccccc2C1=O`, for which the AC50 is 2.17 µM.

For the compound `O=C1C=C(Nc2ccccc2)C(=O)c2ccccc21`, the AC50 is 4.02 µM and 5.21 µM.

Consider `O=C(NC1=C(N2CCOCC2)C(=O)c2ccccc2C1=O)c1ccc(Br)cc1`, for which the AC50 was 12.5 µM.

With `C=CCNC1=C(N2CCN(CC)CC2)C(=O)c2ccccc2C1=O`, the AC50 is 4.47 µM.

With `O=C1C=C(NS(=O)(=O)c2ccccc2)C(=O)c2ccccc21`, the AC50 is 7.45 µM.

`COc1ccc(C(=O)NC2=C(c3ccc(OC)cc3)C(=O)c3ccccc3C2=O)cc1`: the AC50 is 7.11 µM.

Turning to `C=CCNC1=C(N2CCCCC2)C(=O)c2ccccc2C1=O`, the AC50 is 0.983 µM.

`O=C(CNc1cccc2ccccc12)N/N=C/c1ccc([N+](=O)[O-])o1`: the AC50 was 3.64 µM.

As to `C=CCNC1=C(NCCCN2CCOCC2)C(=O)c2ccccc2C1=O`, the AC50 is 13.9 µM.

`CC(=O)NC1=C(c2cccc(Cl)c2)C(=O)c2ccccc2C1=O`: the AC50 is 3.67 µM.

Take `COc1ccc(C(=O)NC2=C(c3ccc(OC(F)(F)F)cc3)C(=O)c3ccccc3C2=O)cc1`: the AC50 was 36.2 µM.

On to `CCN1CCN(C2=C(NS(=O)(=O)c3cccs3)C(=O)c3ccccc3C2=O)CC1`, for which the AC50 was 2.96 µM.

As to `O=C1C(NS(=O)(=O)c2ccc(Br)s2)=C(N2CCOCC2)C(=O)c2ccccc21`, the AC50 is 15 µM.

As for `O=C1C=C(NS(=O)(=O)c2ccc(Br)cc2)C(=O)c2ccccc21`, the AC50 is 9.16 µM.

Turning to `NC1=C(NS(=O)(=O)c2ccccc2)C(=O)c2ccccc2C1=O`, the half-maximal activity concentration (AC50) is 4.31 µM.

Consider `Cc1ccc(C(=O)NC2=C(c3ccc(OC(F)(F)F)cc3)C(=O)c3ccccc3C2=O)o1`, for which the AC50 was 13.4 µM.

As for `O=C1C(NCCCN2CCOCC2)=C(Nc2ccccc2)C(=O)c2ccccc21`, the AC50 was 3.7 µM.

In the case of `CCN1c2ccccc2NC2N=C(OC)C(c3ccccc3)C21` (stereo unspecified), the AC50 is 3.74 µM.

Turning to `CCN1CCN(C2=C(NS(=O)(=O)c3ccc(Br)cc3)C(=O)c3ccccc3C2=O)CC1`, the AC50 was 8.69 µM.

With `COc1ccc(C2=C(NC(C)=O)C(=O)c3ccccc3C2=O)cc1`, the AC50 is 4.84 µM.

Take `O=C(NC1=C(N2CCSCC2)C(=O)c2ccccc2C1=O)c1ccccc1`: the AC50 is 4.96 µM.

For the compound `COc1ccc(S(=O)(=O)N(C(C)=O)c2ccc(OC(C)=O)c3ccccc23)cc1[N+](=O)[O-]`, the AC50 is 6.42 µM.

In the case of `C=CCNC1=C(Nc2ccccc2)C(=O)c2ccccc2C1=O`, the half-maximal activity concentration (AC50) was 15.4 µM.

Regarding `Cc1ccc(C(=O)NC2=C(c3ccccc3)C(=O)c3ccccc3C2=O)o1`, the AC50 is 3.23 µM.

Regarding `O=C1C(NS(=O)(=O)c2ccccc2)=C(c2ccccc2)C(=O)c2ccccc21`, the AC50 is 20.5 µM.

`C=CCNC1=C(N(C)C(C)=O)C(=O)c2ccccc2C1=O`: the AC50 is 0.0923 µM.

As to `CC(=O)NC1=C(c2ccc(Cl)cc2)C(=O)c2ccccc2C1=O`, the half-maximal activity concentration (AC50) was 3.45 µM.

As for `NC1=C(NC(=O)c2ccccc2)C(=O)c2ccccc2C1=O`, the AC50 was 4.08 µM.

Consider `CCN1CCN(C2=C(N(C)C(C)=O)C(=O)c3ccccc3C2=O)CC1`, for which the AC50 was 0.318 µM.

For the compound `NC1=C(NS(=O)(=O)c2ccc(Br)cc2)C(=O)c2ccccc2C1=O`, the AC50 is 8.9 µM.

Consider `CC(=O)N(C)C1=C(N2CCOCC2)C(=O)c2ccccc2C1=O`, for which the concentration at half-maximal activity (AC50) was 2.45 µM.

On to `C=C1C(=O)OC2C1CC/C(C)=C\CCC1(C)OC21` (stereo unspecified), for which the AC50 is 3.51 µM.

With `CCN(CC)CCCNC1=C(N(C)C(C)=O)C(=O)c2ccccc2C1=O`, the AC50 is 0.305 µM.

As to `O=C(NC1=C(c2ccccc2)C(=O)c2ccccc2C1=O)c1ccccc1`, the AC50 is 6.93 µM.

In the case of `CC(=O)NC1=C(c2ccc(Oc3ccccc3)cc2)C(=O)c2ccccc2C1=O`, the AC50 was 19.8 µM.

With `O=C1C(NS(=O)(=O)c2ccc(Br)s2)=C(N2CCSCC2)C(=O)c2ccccc21`, the AC50 is 22.7 µM.

For `C=CCNC1=C(Cl)C(=O)c2ccccc2C1=O`, the AC50 was 0.799 µM and 1.88 µM.

For the compound `CN1CCN(C2=C(NC(=O)c3ccccc3)C(=O)c3ccccc3C2=O)CC1`, the AC50 is 1.04 µM.
